PostGolgi ctrl = growth inhibition of yeast control strain, primary screen, counter-screen for post-Golgi transport modulator project; efflux-deficient yeast background strain, growth absorbance A615, 16 h; inhibition, % at 10 µM; 98,000 compounds, 5% hits; AID 738, 2007
E coli WT exp = growth inhibitors of wild-type E. coli, primary screen, strain BW25113, expanded library, OD600 | OD600 absorbance | growth inhibition, % at 100 µM | 98,000 compounds, 0.15% hits | AID 710, 2007;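 active means growth inhibition above about 50% at one test dose, limit read from the data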;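 further: growth measured after 20 h incubation at 37 °C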
tolC growth inh = growth inhibitors of E. coli tolC mutant, primary screen, strain BW25113 ΔtolC::kan, 384-well. OD615. growth inhibition, % at 10 µM (by protocol). 65,000 compounds, 2.2% hits;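 active means growth inhibition at or above a cutoff equal to the mean over every tested compound plus 3 SD, cut at about 60% in these data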;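 further: growth measured after 20 h incubation at 37 °C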
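System: E. coli ΔtolC::kan strain BW25113; Buffer or medium: LB broth supplemented with 50 µg/mL kanamycin; Compound: 10 µM final, single dose; Incubation: bacterial growth with compound for 20 h at 37 °C; Signal: A615 absorbance measurement; Evaluation: growth inhibition in percent.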
PostGolgi yeast = phenotypic screen on post-Golgi transport, primary screen; post-Golgi transport phenotypic cell assay; inhibition, % at 10 µM; AID 739, 2007; 98,000 compounds, 0.9% hits;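 further: yeast cells grown in 1536-well plates; yeast grown about 18 h at 30C before absorbance read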
HePTP inhibitor = inhibitors of human HePTP phosphatase, primary screen, biochemical, absorbance, leukemia target. Tyrosine-protein phosphatase non-receptor type 7 (Homo sapiens), P35236. recombinant HePTP phosphatase activity, OD absorbance. inhibition, % at 20 µM. 110,000 compounds, 0.64% hits. AID 521, 2006; in the data active means inhibition above about 50%;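 further: plate controls were vehicle for no effect and reference inhibitor for full effect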
Target sequence (P35236 whole entry, looked up): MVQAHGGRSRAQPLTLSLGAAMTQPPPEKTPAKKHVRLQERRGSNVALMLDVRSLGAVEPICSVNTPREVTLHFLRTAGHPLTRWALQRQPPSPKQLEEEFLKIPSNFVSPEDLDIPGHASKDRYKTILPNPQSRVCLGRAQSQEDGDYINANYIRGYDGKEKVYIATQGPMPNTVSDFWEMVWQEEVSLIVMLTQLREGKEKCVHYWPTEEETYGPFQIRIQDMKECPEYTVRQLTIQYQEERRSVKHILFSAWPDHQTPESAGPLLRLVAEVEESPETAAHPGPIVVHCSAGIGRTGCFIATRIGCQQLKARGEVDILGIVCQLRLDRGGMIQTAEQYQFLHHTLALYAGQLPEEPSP
PLAP activator = PLAP enzyme activators, biochemical, luminescence, HTS; Alkaline phosphatase, placental type (Homo sapiens), P05187; purified PLAP enzyme, luminescent substrate read-out; hits give high values; activation fold at 20 µM; 96,000 compounds, 1.2% hits; AID 696, 2007; in the data active means activation fold above about 2
* = called active by the depositor; / = no result shown. The list is not random: actives were taken first. Their share in the collection is about 5.4%. Unless noted, no stated cut-off is given here; in the data, active means inhibition above about 30%; inactive means the rest.

SMILES	PostGolgi ctrl	E coli WT exp	tolC growth inh	PostGolgi yeast	HePTP inhibitor	PLAP activator
O=C1c2ccccc2C(=O)N1CCCCN(C(=O)c1cccc([N+](=O)[O-])c1)c1ccc(Cl)cc1	18.1	-6.0	/	5.1	/	1.1
O=C(COc1ccc(Cl)cc1Cl)NCCCn1ccnc1	22.4	8.0	-23.8	-0.3	0.7	1.4
O=C1CCCCCCC1Sc1ccccc1[N+](=O)[O-] (stereo not drawn)	7.8	5.0	/	7.6	/	1
O=c1c(Cl)nc2cc(Cl)ccc2n1CCNc1ncc(C(F)(F)F)cc1Cl	98.8*	-2.0	/	75.8*	/	1
Cc1ccc(CN(C(=O)c2c(F)cccc2F)C2CC(C)(C)NC(C)(C)C2)o1	6.7	3.0	-24.6	4.8	6.1	1.7
CC(C)(C)OC(=O)NCCc1nnc(SCc2ccc(Cl)cc2)o1	14.5	6.0	/	1.4	/	0.9
CN(C(=O)CCc1nc2ccccc2s1)c1ccccc1	21.3	2.0	/	-2.1	/	0.9
COc1ccc(-c2nc(-c3ccccc3)nc(N3CCN(C)CC3)c2C#N)cc1	33.2*	-5.0	/	-3.3	/	1.2
COCCNC(=O)c1onc(CCl)c1C(=O)OC	-13.6	8.0	/	0.2	/	1.3
O=C(Nc1cccnc1)c1ccc(CN2CCc3ccccc3C2)cc1	13.1	2.0	-7.4	-4.9	7.4	1.2
O=C1NC(=S)N/C1=C/c1ccc(-c2c(Br)cc([N+](=O)[O-])cc2Br)o1	14.5	-8.0	/	-4.2	/	0.9
Cc1ccc(-c2nc3ccccc3[nH]2)cc1NC(=O)c1ccc2c(c1)OCO2	15.4	-11.0	/	1.4	/	1
CN(C)C1=C(C#N)C(C2CCCCC2=O)c2c(c3ccccc3n2C)N1c1ccc([N+](=O)[O-])cc1 (stereo not drawn)	/	/	/	/	103.6*	/
CCOC(=O)N1CCC2(CC1)C(C#N)=C(N)Oc1c2c(C)nn1-c1cccc(Cl)c1	31.1*	1.0	-0.5	-6.6	-4.2	1.4
COC(=O)c1ccc(NC(=O)C2COc3ccccc3O2)cc1 (stereo not drawn)	/	/	/	/	4.4	/
Cc1cc2c(n1-c1ccc(Br)cc1)CC(C)(C)CC2=O	40.0*	4.0	/	0.3	/	1
COc1ccc(CCNC(=O)C2CCN(Cc3nc(-c4ccccc4C)oc3C)CC2)cc1OC	-6.8	11.0	7.5	4.2	-12.3	2.1*
CN1C(=O)OC(C)(CCc2ccccc2)C1(C)O (stereo not drawn)	3.2	-1.0	10.4	-3.0	-5.6	1
O=C(NC(=S)Nc1cccc(NC(=O)c2ccco2)c1)c1ccc(Cl)cc1	/	/	/	/	7.4	/
N#Cc1c(N)nc(SCc2ccccc2)c(C#N)c1-c1ccco1	37.4*	-5.0	2.4	7.5	-11.0	0.9
O=C(CSc1nc2[nH]ncc2c(=O)n1-c1ccccc1)c1ccc2c(c1)OCCO2	-3.2	-6.0	19.0	-4.1	0.5	2.4*
Cc1ccc(S(=O)(=O)C(C#N)c2nc3ccccc3nc2N2CC(C)OC(C)C2)cc1C (stereo not drawn)	13.3	6.0	47.5	15.4	6.3	1.4
C=CCNc1nc2c(c(=O)[nH]c(=O)n2C)n1Cc1cccc(C)c1	1.0	6.0	-5.9	-3.0	2.3	/
Cc1cc(NC(=O)c2noc3c2CCCC3)nn1Cc1ccc(Cl)cc1	22.5	6.0	80.9*	-11.1	4.3	0.9
COc1cc(/C=C(\C#N)c2[nH]nc(N)c2C#N)cc(OC)c1O	10.8	-9.0	/	3.4	/	1
SMILES	PostGolgi ctrl	E coli WT exp	tolC growth inh	PostGolgi yeast	HePTP inhibitor	PLAP activator
COC(=O)c1cn(CC(=O)N2CCCCC2C)c2ccccc12 (stereo not drawn)	1.0	-1.0	/	-0.5	/	1
COc1ccc(OC)c(S(=O)(=O)N2CCC(C(=O)Nc3cccc(C)c3)CC2)c1	2.9	-17.0	/	15.2	/	2.2*
CCCCNC(=O)c1cc2n(n1)C(C(F)(F)F)CC(c1ccc(Cl)c(Cl)c1)N2 (stereo not drawn)	/	/	/	/	-7.6	/
COc1ccc(/C=C2/C(C)=C(C#N)c3nc(N)c(C#N)c(C)c32)cc1Br	/	/	/	/	-1.6	/
O=C1N=C(N2CCOCC2)S/C1=C/c1ccc(Cl)cc1	/	/	/	/	101.9*	/
CCN(CC)c1ccc(/C=N/Nc2ccccc2[N+](=O)[O-])c(O)c1	/	/	/	/	-17.5	/
N/C(=N\OC(=O)c1cccc(F)c1)c1ccc(Br)cc1	/	/	/	/	5.9	/
CC12CCC(C(=O)Nc3cccc4ccccc34)(C1Br)C2(C)C (stereo not drawn)	40.0*	-2.0	/	-3.4	/	0.9
COCCCn1c(-c2ccc(Cl)cc2)n[nH]c1=S	9.4	0.0	/	5.8	/	1.8
Cc1cc(C(=O)Nc2c(C)nn(Cc3c(Cl)cccc3Cl)c2C)no1	32.5*	4.0	14.7	-8.5	-4.3	1.2
CC(=O)C(N=Nc1ccccc1)(Sc1nnc(-c2ccccc2)n1-c1ccccc1)C(C)=O	46.6*	-20.0	/	-7.5	/	1.2
CC1(C)CC2(CC(C)(C)NC(=O)N2)NC(=O)N1	8.8	-2.0	-14.6	8.8	8.6	1.1
N#Cc1ccc(CSc2nnc(-c3cccs3)n2-c2ccccc2)cc1	43.2*	-26.0	74.3*	-4.5	-1.9	1.1
COc1cccc(OCCCN2CCOCC2)c1	/	/	/	/	-1.7	/
CCc1c(C)[nH]c2nc3ccccc3n2c1=O	12.3	-7.0	/	-1.9	/	2.3*
OC(Cn1ccnc1)c1ccc(Cl)cc1Cl (stereo not drawn)	23.7	18.0	-18.8	76.5*	1.9	0.8
CN(c1ccc(Cl)cc1)c1cc(=O)n(C)c2ccccc12	63.7*	11.0	31.4	1.4	11.7	1.5
COC(=O)CN(c1ccc(Cl)cc1Cl)S(=O)(=O)c1ccccc1	/	/	/	/	-3.0	/
CS(=O)(=O)N1CCN(c2ccccc2F)CC1	30.6*	6.0	-15.8	7.1	5.6	1
CN1CCc2c(sc3nc(Nc4ccccc4)n(N)c(=O)c23)C1	/	/	/	/	9.0	/
O=C(Nc1c(C(=O)N2CCCCC2)cnn1-c1ccccc1)c1ccccc1	8.3	3.0	-4.0	-2.4	9.3	1
CCOC(=O)Cn1nnnc1CN(Cc1ccc(OC)cc1)Cc1cc2cc(CC)ccc2[nH]c1=O	8.4	2.0	54.6	-6.4	5.6	1.5
O=c1c2ccccc2nc(-c2ccoc2)n1CCc1ccccc1	41.4*	-6.0	22.4	-0.6	-3.3	0.8
COc1cc(C)nc(N(Cc2ccccc2)S(=O)(=O)c2ccccc2)n1	32.9*	-15.0	54.6	-0.6	-0.2	0.9
Cc1ccccc1OCC(=O)NNC(=S)NC(=O)c1ccco1	52.9*	23.0	/	37.6*	/	1.1
O=C1CCCc2ccccc2N1Cc1ccccc1Cl	34.4*	6.0	/	9.2	/	1
Clc1ccc(OCc2nn3c(C4CCCCC4)nnc3s2)c(Cl)c1	38.7*	-7.0	15.4	0.8	-5.5	1.1

Compound activity as filed in PubChem.
